16 compounds from ChEMBL document CHEMBL3112469, “Substituted 2-phenylimidazopyridines: a new class of drug leads for human African trypanosomiasis” (J Med Chem, 2014) can be followed below.

Data set [1] concerns HepG2. Briefly: Cytotoxicity against human HepG2 cells after 48 hrs by Alamar Blue assay. The class given is cell-based. As to conditions: hepg2, 48 h.
A short description of data set [2]: Cytotoxicity against human CRL8155 cells after 48 hrs by Alamar Blue assay. The conditions noted are these: crl8155, 48 h. The class given is cell-based.
For data set [3], the system named is L6. The experiment in a line: Cytotoxicity against rat L6 cells after 48 hrs by Alamar Blue assay. The class given is cell-based. The conditions noted are these: l6, 48 h. (In general: Alamar Blue is a resazurin reagent that responds to reducing activity.)
For data set [4], the system named is Trypanosoma brucei brucei. The experiment in a line: Antiparasitic activity against Trypanosoma brucei brucei BF427 assessed as growth inhibition by Alamar Blue assay. Format: functional, organism-based. Summed up:
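Bloodstream-form T. brucei brucei BF427 grown with serial compound dilutions, each tested in triplicate. Growth quantified with AlamarBlue. Pentamidine isothionate included in every assay as positive control.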

The subject of data set [5] is Trypanosoma brucei rhodesiense. Briefly: Antiparasitic activity against Trypanosoma brucei rhodesiense. Format: functional, organism-based.
Data set [6] in a line: Apparent permeability across MDCK2 cells expressing human MDR1. The class given is ADME, cell-based, Canis lupus familiaris. As to conditions: dog, mdck-ii. Summed up:
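MDCKII cells transfected with human MDR1 (P-gp) grown as monolayers; permeability (Papp) measured in triplicate with and without the MDR1 inhibitor GF-120918.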

Data set [7] relates to Liver microsome. The experiment in a line: Half life in human liver microsomes by LC-MS analysis. Format: ADME. Summed up: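 Compounds incubated with mouse or human liver microsomes. Samples removed at time points and analysed by LC-MS/MS. Dextromethorphan and testosterone used as reference drugs to standardize each assay.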
The test system of data set [8] is Nucleic Acid. The experiment in a line: Ratio of drug level in brain to plasma in mouse at 5 mg/kg, ip after 60 mins. The class given is ADME, organism-based. Further details: dose 5 mg/kg, route intraperitoneal. The conditions noted are these: 1 h. Summed up:
(§1)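 Mice, groups of three, received 5 mg/kg ip in 0.4 mL vehicle (7% Tween 80, 3% ethanol, 5% DMSO, 0.9% saline) and were sacrificed at set times. Brains were weighed, frozen and homogenized in acetonitrile; plasma came from heparinized capillary blood. Both were measured by LC-MS/MS. Brain concentration used 1 g = 1 mL and was corrected for 2.5% vasculature volume.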

For data set [9], the system named is Nucleic Acid. Briefly: Ratio of drug level in brain to plasma in mouse at 5 mg/kg, ip after 15 mins. Format: ADME, organism-based. More on the design: dose 5 mg/kg, route intraperitoneal. As to conditions: 0.25 h. The gist of the method: as §1
Data set [10] has as its system Mus musculus. Briefly: (§2) AUC in mouse plasma at 50 mg/kg, po by LC-MS analysis. The conditions noted are these: in vivo. Further details: dose 50 mg/kg, route oral. Format: ADME, organism-based. Summed up: (§3)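 Mice, groups of three, were given 50 mg/kg by oral gavage in 0.2 mL vehicle (7% Tween 80, 3% ethanol, 5% DMSO, 0.9% saline). Blood was sampled at 30, 60, 120, 180, 240 and 360 min. Plasma was separated and extracted with acetonitrile, and compound was quantified by LC-MS/MS.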

Data set [11] is described as follows: Aqueous solubility of the compound at pH 2 after 5 to 10 mins by HPLC analysis. Format: physicochemical. As to conditions: buffer.
Data set [12] can be described thus: Aqueous solubility of the compound at pH 7.4 after 5 to 10 mins by HPLC analysis. Format: physicochemical. The conditions noted are these: buffer.
Data set [13] relates to Mus musculus. The experiment in a line: Elimination half life in mouse plasma at 50 mg/kg, po by LC-MS analysis. The class given is ADME, organism-based. Further details: dose 50 mg/kg, route oral. The conditions noted are these: in vivo. Summed up: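 Mice dosed by oral gavage at 50 mg/kg in 0.2 mL vehicle (7% Tween 80, 3% ethanol, 5% DMSO, 0.9% saline), groups of three. Plasma separated and extracted with acetonitrile, and compound quantified by LC-MS/MS.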

Data set [14] can be described thus: Clearance in mouse plasma at 50 mg/kg, po by LC-MS analysis. The class given is ADME, organism-based. More on the design: dose 50 mg/kg, route oral. The gist of the method:
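Mice, three per compound, given 50 mg/kg by oral gavage in 0.2 mL of 7% Tween 80/3% ethanol/5% DMSO/0.9% saline. Plasma extracted with acetonitrile and quantified by LC-MS/MS.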

Data set [15] deals with Mus musculus. The experiment in a line: (§4) Cmax in mouse plasma at 50 mg/kg, po LC-MS analysis. The conditions noted are these: in vivo. Further details: dose 50 mg/kg, route oral. The class given is ADME, organism-based. Summed up: as §3
Data set [16] has as its system Mus musculus. The experiment in a line: (§5) Tmax in mouse plasma at 50 mg/kg, po by LC-MS analysis. The conditions noted are these: in vivo. More on the design: dose 50 mg/kg, route oral. The class given is ADME, organism-based. The gist of the method: as §3
Data set [17] deals with Trypanosoma brucei rhodesiense. The experiment in a line: Antitrypanosomal activity against Trypanosoma brucei rhodesiense ST1B900 infected in Swiss Webster mouse assessed as cure from infection at 1 mg/kg, po bid administered 48 hrs postinfection for 5 days measured on day 4 to 13. The class given is functional, organism-based. More on the design: dose 1 mg/kg.
The test system of data set [18] is Trypanosoma brucei rhodesiense. The experiment in a line: Antitrypanosomal activity against Trypanosoma brucei rhodesiense ST1B900 infected in Swiss Webster mouse assessed as cure from infection at 50 mg/kg, po qd administered 48 hrs postinfection for 5 days measured on day 60. Format: functional, organism-based. Further details: dose 50 mg/kg.
Data set [19] relates to Trypanosoma brucei rhodesiense. Briefly: Antitrypanosomal activity against Trypanosoma brucei rhodesiense ST1B900 infected in Swiss Webster mouse assessed as cure from infection at 5 to 50 mg/kg, po bid administered 48 hrs postinfection for 5 days measured on day 60. Format: functional, organism-based.
Data set [20] has as its system Rattus norvegicus. The experiment in a line: Apparent volume of distribution at steady state in Sprague-Dawley rat at 20 mg/kg, po and 5 mg/kg, iv by LC-MS analysis. The class given is ADME, organism-based. As to conditions: in vivo. The gist of the method:
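Jugular-cannulated Sprague-Dawley rats, two per route. Oral gavage 20 mg/kg or iv 5 mg/kg infused over 0–3 min, each in 1 mL of 7% Tween 80/3% EtOH/5% DMSO/saline. Jugular blood sampled from 5 to 1440 min. Plasma extracted with acetonitrile and analysed by LC-MS/MS.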

Data set [21] deals with Rattus norvegicus. The experiment in a line: Oral bioavailability in Sprague-Dawley rat at 21.3 mg/kg by LC-MS analysis. Format: ADME, organism-based. The conditions noted are these: in vivo.
The nature of data set [22]: as §2. More on the design: dose 50 mg/kg, route oral. As to conditions: plasma. Format: ADME, organism-based. The gist of the method:
as §3

Data set [23] can be described thus: as §4. As to conditions: plasma. Further details: dose 50 mg/kg, route oral. Format: ADME, organism-based. The gist of the method:
as §3

Data set [24] can be described thus: as §5. The class given is ADME, organism-based. Further details: dose 50 mg/kg, route oral. The conditions noted are these: plasma. The gist of the method:
as §3

Converted amounts (≈) assume the structure as drawn. The source made the active and inactive calls. The rule behind the calls is not given here. A value given as a limit tells only on which side of the number the result lay.

Usually CC50 stands for the concentration at which the toxic effect on the cells reaches its halfway point. The term EC50 denotes the concentration needed to bring the measured effect to its halfway point. On to `O=C(Nc1ccc(F)c(-c2nc3cc(Cl)cnc3[nH]2)c1)N1CCCC1`, for which the CC50 in data set [1] is > 50 µM; in data set [2], > 50 µM; in data set [3] it was 15 µM. The EC50 in [4] was determined as 0.05 µM.
In the case of `O=C(Nc1ccc(F)c(-c2nc3cc(Cl)cnc3[nH]2)c1)c1ccco1`, the CC50 in [1] is > 50 µM; in data set [2], 1.7 µM; in data set [3], > 50 µM. For the same compound, in data set [4], the EC50 was 0.07 µM.
In the case of `O=C(Nc1ccc(F)c(-c2nc3ncc(-c4ccccc4)cc3o2)c1)c1ccco1`, the EC50 in data set [5] turned out to be 0.08 µM; in [4], 0.04 µM. In addition, the CC50 in data set [3] came to 7 µM.
What is called Papp is the rate of passage across a membrane or cell layer, normalised by area and donor concentration. Usually AUC stands for concentration integrated over time. As a reminder, the solubility is the concentration that dissolves in the medium under given conditions. A lower solubility goes with a poorly soluble substance. Broadly, the CL/F is the apparent clearance, not corrected for the fraction that reaches the circulation. The Cmax is the maximum level reached in the sampled fluid or tissue. One may read the Tmax as the time at which the peak concentration occurs. In the case of `O=C(Nc1ccc(Cl)c(-c2nc3ncccc3o2)c1)c1ccco1`, the Papp in data set [6] turned out to be 41.7 ×10⁻⁶ cm/s. In addition, the t1/2 in data set [7] came out at 6.4 min. Moreover, the figures for the BPR in data set [8] and in [9] were 0.38 and 0.54, respectively. Moreover, the AUC in data set [10] is 187 µM·min. The solubility in data set [11] turned out to be 22 µM (≈ 7.47 µg/mL); in [12], 20 µM (≈ 6.79 µg/mL). Also, the CC50 in data set [1], in [2] and in data set [3] was > 50 µM each time. For the same compound, in data set [13], the “beta t1/2” value amounted to 53 min. In addition, the CL/F in data set [14] came out at 98 mL/min/kg. Also, the EC50 in [4] worked out at 0.22 µM. The compound also had a Cmax in data set [15] of 60 nM. Moreover, the Tmax in [16] stood at 30 min.
As to `O=C(Nc1ccc(F)c(-c2nc3ncc(-c4ccc(F)cc4)cc3o2)c1)c1ccco1`, the EC50 in data set [5] was determined as 0.1 µM; in [4] it was 0.05 µM. The CC50 in [1] was 32 µM; in data set [2], > 50 µM.
As for `COc1ccc(-c2cnc3[nH]c(-c4cc(NC(=O)N5CCCC5)ccc4F)nc3c2)cn1`, the CC50 in data set [1] and in data set [2] was > 50 µM each time. Moreover, in [4], the EC50 is 0.005 µM.
Turning to `O=C(Nc1ccc(F)c(-c2nc3cc(-c4cncnc4)cnc3[nH]2)c1)N1CCCC1`, the CC50 was > 50 µM in data set [1] and 12 µM in data set [2]. For the same compound, in data set [4], the EC50 came to 0.03 µM.
The matching figures for `O=C(Nc1ccc(F)c(-c2nc3cc(-c4ccnc(Cl)c4)cnc3[nH]2)c1)N1CCCC1`: > 50 µM, > 50 µM and 0.004 µM.
As for `O=C(Nc1ccc(Cl)c(-c2nc3ncccc3o2)c1)C(F)(F)F`, the EC50 in [5] is > 50 µM.
In the case of `O=C(Nc1ccc(F)c(-c2nc3cc(-c4ccccc4)cnc3[nH]2)c1)N1CCCC1`, the Papp in data set [6] was determined as 40.1 ×10⁻⁶ cm/s. In addition, in data set [17], the result was inactive. Further, the result in data set [18] and in [19] was Active. In addition, in data set [20], the “Vdss(app)” value amounted to 2.4 L/kg. Besides, the F in data set [21] was determined as 35%. Moreover, the BPR in data set [8] was 0.5. In data set [22], this compound had an AUC of 18.8 µM·h. Further, in data set [4], the EC50 stood at 0.002 µM. This compound also displayed a Cmax in [23] of 4300 nM. The Tmax in data set [24] is 30 min.
With `O=C(Nc1ccc(F)c(-c2nc3cc(-c4ccoc4)cnc3[nH]2)c1)N1CCCC1`, the CC50 in [1] is > 50 µM; in data set [2], 25 µM. Moreover, the EC50 in data set [4] was 0.004 µM.
With `Nc1cccc(-c2cnc3[nH]c(-c4cc(NC(=O)N5CCCC5)ccc4F)nc3c2)c1`, the results for the CC50 in data set [1] and in data set [2] were 40 µM and 5 µM, respectively. Moreover, the EC50 in data set [4] was determined as 0.01 µM.
Taken in the same sequence, the figures for `O=C(Nc1ccc(F)c(-c2nc3cc(-c4cccnc4)cnc3[nH]2)c1)N1CCCC1` were > 50 µM, 14 µM and 0.005 µM.
Taken in the same sequence, the figures for `O=C(Nc1ccc(F)c(-c2nc3cc(-c4cncc(N5CCCC5)c4)cnc3[nH]2)c1)N1CCCC1` were > 50 µM, 8 µM and 0.02 µM.
The matching figures for `Cc1cncc(-c2cnc3[nH]c(-c4cc(NC(=O)N5CCCC5)ccc4F)nc3c2)c1`: > 50 µM, > 50 µM and 0.01 µM.
On to `O=C(c1ccco1)N(C(=O)c1ccco1)c1ccc(F)c(-c2nc3ncccc3o2)c1`, for which the CC50 in data set [1], in [2] and in data set [3] was > 50 µM each time. The EC50 in [4] was found to be 0.12 µM.
